# From ChEMBL document CHEMBL1125110, “Synthesis and pharmacological studies of N-[4-[2-hydroxy-3-[[2-[4-(1H-imidazol-1-yl)phenoxy]ethyl]amino]propoxy]phenyl]methanesulfonamide, a novel antiarrhythmic agent with class II and class III activities” (J Med Chem, 1990)
# Tests used:
# [1] = molecular target: Beta-2 adrenergic receptor (Canis lupus familiaris, UniProt P54833); assay: In vitro Beta-2 adrenergic receptor affinity in partially purified membrane fractions from canine lung tissue using […]dihydroalprenolol (4.5 nM); assay type: cell membranes
# Beta-2 adrenergic receptor, sequence (P54833 whole entry): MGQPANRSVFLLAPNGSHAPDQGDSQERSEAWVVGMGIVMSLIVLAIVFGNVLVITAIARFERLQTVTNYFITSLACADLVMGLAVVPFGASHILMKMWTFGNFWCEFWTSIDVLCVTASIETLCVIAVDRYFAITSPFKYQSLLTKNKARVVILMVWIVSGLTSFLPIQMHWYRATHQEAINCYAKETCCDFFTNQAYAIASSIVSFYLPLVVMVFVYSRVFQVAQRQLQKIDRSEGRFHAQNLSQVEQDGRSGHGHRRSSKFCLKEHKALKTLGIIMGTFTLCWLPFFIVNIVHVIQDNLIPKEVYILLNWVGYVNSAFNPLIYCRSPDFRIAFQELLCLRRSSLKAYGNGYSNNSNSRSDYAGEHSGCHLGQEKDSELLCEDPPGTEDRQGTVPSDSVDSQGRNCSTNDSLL
# Canis familiaris [2] = species on record: Canis familiaris; assay: In vitro electrophysiological activity in isolated canine cardiac Purkinje fibers using standard microelectrode technique; assay type: functional, Canis lupus familiaris, Purkinje fiber
# Method in brief: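 Canine cardiac Purkinje fibers studied with standard intracellular microelectrodes. C20APD95 is the concentration raising action potential duration at 95% repolarization by 20% over control. Reported as the log mean of n experiments with the range.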
# Canis familiaris [3] = assay: In vivo efficacy against halothane/epinephrine induced arrhythmias in 4 anesthetized dogs at 3 mg/kg; assay type: functional, Canis lupus familiaris
# Method in brief: (§1)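 Mongrel dogs under thiopental, ventilated with 1.5 vol% halothane in O2. After 15–30 min stabilization, drug given iv over 10 min. After 20 min equilibration, epinephrine infused at 1.5 µg/kg/min for 15 min. Effective if SVT/VF could not be induced.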
# Canis familiaris [4] = assay: In vivo efficacy against halothane/epinephrine induced arrhythmias in 4 anesthetized dogs at 1 mg/kg; assay type: functional, Canis lupus familiaris; method in brief: as §1
# Canis familiaris [5] = assay: In vivo isoproterenol response in conscious dogs at 0.3 mg/kg; assay type: functional, Canis lupus familiaris
# Method in brief: (§2)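 Conscious mongrel dogs (n = 4) with lead II ECG. Isoproterenol given iv (0.04, 0.08, 0.16 µg/kg) before and after cumulative compound doses of 0.3–10.0 mg/kg. Percent change from the control heart-rate response to 0.08 µg/kg isoproterenol, ± SEM.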
# Canis familiaris [6] = assay: In vivo isoproterenol response in conscious dogs at 1.0 mg/kg; assay type: functional, Canis lupus familiaris; method in brief: as §2
# Canis familiaris [7] = assay: In vivo isoproterenol response in conscious dogs at 10.0 mg/kg; assay type: functional, Canis lupus familiaris; method in brief: as §2
# Canis familiaris [8] = assay: In vivo isoproterenol response in conscious dogs at 3.0 mg/kg; assay type: functional, Canis lupus familiaris; method in brief: as §2
# Mustela putorius furo [9] = species on record: Mustela putorius furo; assay: In vitro contractile function in isolated ferret papillary muscle at 10 uM; assay type: functional, Muscle tissue
# Method in brief: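 Isolated ferret papillary muscle; drug at 10 μM. Read-out is percent change in force of contraction from the control value. Value is the average of n experiments, with the range given.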
# [10] = Bioavailability after oral administration of 3 mg/kg to dogs; assay type: ADME, organism-based, Canis lupus familiaris; settings: dog, in vivo
# Canis familiaris [11] = assay: In vivo cardiac output in anesthetized dog at 30 mg/kg; assay type: functional, Canis lupus familiaris
# Method in brief: (§3)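 Pentobarbital-anesthetized mongrel dogs, 30 min stabilization. Cumulative iv doses of 3, 10 and 30 mg/kg, each over 5 min, monitored every 5 min for 15 min. Percent change ± SEM from control at 15 min after the 30 mg/kg dose; n = 4.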
# Canis familiaris [12] = assay: In vivo heart rate in anesthetized dog at 30 mg/kg; assay type: functional, Canis lupus familiaris; method in brief: as §3
# Canis familiaris [13] = assay: In vivo PES efficacy in conscious dogs (iv); assay type: functional; settings: Canis lupus familiaris, read-out: MED
# Method in brief: (§4)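 Mongrel dogs with surgically produced occlusion/reperfusion infarction, studied conscious 3–8 days later. Two control arrhythmias induced by programmed electrical stimulation before iv drug; SVT ended by burst pacing, VF by DC countershock. Counted effective if noninducible after drug.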
# Canis familiaris [14] = assay: In vivo left ventricular contractility change in anesthetized dog at 30 mg/kg; assay type: functional, Canis lupus familiaris, Heart left ventricle; method in brief: as §3
# Canis familiaris [15] = assay: In vivo efficacy against halothane/epinephrine induced arrhythmias in 8 anesthetized dogs at 1 mg/kg; assay type: functional, Canis lupus familiaris; method in brief: as §1
# Canis familiaris [16] = assay: In vivo mean arterial pressure in anesthetized dog at 30 mg/kg; assay type: functional, Canis lupus familiaris, Artery; method in brief: as §3
# Canis familiaris [17] = assay: In vivo total peripheral resistance in anesthetized dog at 30 mg/kg; assay type: functional, Canis lupus familiaris; method in brief: as §3
# Canis familiaris [18] = assay: In vivo coronary flow in anesthetized dog at 30 mg/kg; assay type: functional, Canis lupus familiaris; method in brief: as §3
# Canis familiaris [19] = assay: In vivo PES efficacy in 8 conscious dogs (PES programmed electrical stimulation protocol); assay type: functional, Canis lupus familiaris; method in brief: as §4
# Canis familiaris [20] = assay: In vivo efficacy against halothane/epinephrine induced arrhythmias in 2 anesthetized dogs at 0.3 mg/kg; assay type: functional, Canis lupus familiaris; method in brief: as §1
# [21] = Compound was evaluated for lethal dose in rats after intravenous administration; Range is 200-300 mg/kg; assay type: toxicity, organism-based; settings: rat, in vivo
# Mustela putorius furo [22] = species on record: Mustela putorius furo; assay: In vitro contractile function in isolated ferret papillary muscle at 10 uM.; assay type: functional, Muscle tissue
# Method in brief: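 Isolated ferret papillary muscle exposed to drug at 10 μM. Read-out is percent change in contractile force from the control value. Reported as the average of n experiments with the range.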
# Canis familiaris [23] = assay: In vivo efficacy against halothane/epinephrine induced arrhythmias in 6 anesthetized dogs at 3 mg/kg; assay type: functional, Canis lupus familiaris; method in brief: as §1
# Canis familiaris [24] = assay: In vivo PES efficacy in 9 conscious dogs (PES programmed electrical stimulation protocol); assay type: functional, Canis lupus familiaris; method in brief: as §4
# [25] = molecular target: Phosphodiesterase; PDE3 & PDE4 (Homo sapiens) (UniProt P27815+Q14432+Q08499+Q07343+Q13370+Q08493); assay: Inhibition of canine cardiac particulate cAMP phosphodiesterase; assay type: protein assay; settings: Canis lupus familiaris; target entry is the homologue from another species; concentration not given here
# Method in brief: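 Particulate cAMP phosphodiesterase fraction from dog heart; inhibition measured at 100 μM.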
# [26] = Compound was evaluated for half life; assay type: ADME
# Canis familiaris [27] = assay: In vivo efficacy against halothane/epinephrine induced arrhythmias in 4 anesthetized dogs at 0.3 mg/kg; assay type: functional, Canis lupus familiaris; method in brief: as §1
Structure (SMILES),IC50 [1] [µM],C20 APD95 (Canis familiaris [2]) [µM],No. effective (Canis familiaris [4]),Response (Canis familiaris [5]) [%],Response (Canis familiaris [6]) [%],Response (Canis familiaris [7]) [%],Response (Canis familiaris [8]) [%],CO (Canis familiaris [11]) [%],HR (Canis familiaris [12]) [%],minimal effective dose (Canis familiaris [13]) [mg/kg],MAP (Canis familiaris [16]) [%],TPR (Canis familiaris [17]) [%],Coronary flow (Canis familiaris [18]) [%],Delta F (Mustela putorius furo [22]) [%],other results
CS(=O)(=O)Nc1ccc(OCC(O)CNCCOc2ccc(-n3ccnc3)cc2)cc1.Cl (stereo not given),47,0.4,,30,-0.75,-78,-74,-28,-49,~1,-25,3,-29,,bioavailability [10]: 60%; LV dp/dt (Canis familiaris [14]): -38%; No. effective (Canis familiaris [15]): 6; No. effective (Canis familiaris [19]): 8; No. effective (Canis familiaris [20]): 0; Delta F (Mustela putorius furo [9]): 53%; LD50 [21]: 200 mg/kg
CCN(CC)CC(O)COc1ccc(NS(C)(=O)=O)cc1 (stereo not given),,4.8,,,,,,,,,,,,,
CC(C)NCC(O)c1ccc(NS(C)(=O)=O)cc1 (racemic) [SOTALOL],,18,4,-72,-42,,-79,-61,-51,~2,-42,78,-51,,LV dP/dt (Canis familiaris [14]): -52%; No. effective (Canis familiaris [23]): 6; No. effective (Canis familiaris [24]): 7
CS(=O)(=O)Nc1ccc(OC[C@@H](O)CNCCOc2ccc(-n3ccnc3)cc2)cc1.Cl,100,0.8,4,10,-25,-64,-45,-32,-48,~0.4,-30,6,-41,75,LV dP/dt (Canis familiaris [14]): -28%; No. effective (Canis familiaris [19]): 7; inhibition [25]: 19%; half-life [26]: 180 min; No. effective (Canis familiaris [27]): 2
CCN(CC)CCOc1ccc(-n2ccnc2)cc1,,3.4,,,,,,,,,,,,,

# Further lines, with some results ahead:
IC50 [1] [µM],Structure (SMILES),C20 APD95 (Canis familiaris [2]) [µM],No. effective (Canis familiaris [4]),Response (Canis familiaris [5]) [%],Response (Canis familiaris [6]) [%],Response (Canis familiaris [7]) [%],Response (Canis familiaris [8]) [%],CO (Canis familiaris [11]) [%],HR (Canis familiaris [12]) [%],minimal effective dose (Canis familiaris [13]) [mg/kg],MAP (Canis familiaris [16]) [%],TPR (Canis familiaris [17]) [%],Coronary flow (Canis familiaris [18]) [%],Delta F (Mustela putorius furo [22]) [%],other results
> 100,CS(=O)(=O)Nc1ccc(OC[C@H](O)CNCCOc2ccc(-n3ccnc3)cc2)cc1.Cl,0.8,1,40,62,41,-6,,,,,,,,No. effective (Canis familiaris [3]): 1; Delta F (Mustela putorius furo [9]): 27%
23,CC(C)(COc1ccc(-n2ccnc2)cc1)NCC(O)COc1ccc(NS(C)(=O)=O)cc1.Cl.Cl (stereo not given),0.5,,,,,,,,,,,,69,
> 100,Cc1nccn1-c1ccc(OCCNCC(O)COc2ccc(N(C)S(C)(=O)=O)cc2)cc1 (stereo not given),>30,,,,,,,,,,,,-16,
57,Cc1nccn1-c1ccc(OCCNCC(O)COc2ccc(NS(C)(=O)=O)cc2)cc1.O=P(O)(O)O (stereo not given),7.3,,,,,,,,,,,,9,
> 100,CN(c1ccc(OCC(O)CNCCOc2ccc(-n3ccnc3)cc2)cc1)S(C)(=O)=O.Cl.Cl (stereo not given),1.4,,,,,,,,,,,,-15,
